The values below come from ChEMBL document CHEMBL1150957, “DNA-damaging steroidal alkaloids from Eclipta alba from the suriname rainforest1” (J Nat Prod, 1998).

SMILES strings stand for the structures. In brackets after ≈: the same amount, converted by molar mass.

As a reminder, the MIC is the least concentration at which growth counts as inhibited. The term IC50 denotes the point on the concentration scale where inhibition reaches its midpoint. A high value points to a need for much substance.

Assay [1] has as its system Saccharomyces cerevisiae. As to the kind of experiment: Antifungal activity against Saccharomyces cerevisiae 1353. It is filed as functional. Summed up:
(§1)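 Agar-well diffusion on mutant yeast lawns (1140 ise1 rad52; 1353 ISE+ rad52 top1; 1138 ise2 rad52). Stationary-phase YEPD cultures resuspended in 0.9% saline to 25% transmission at 600 nm, flooded onto YEPD agar with 0.8% Noble agar overlay, dried. Samples in DMSO-MeOH (1:1) added to 6-7 mm wells; nystatin control at 20 μg/mL; 30 °C, 36–48 h; IC12 (dose giving 12-mm zone) from dose–response curve.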

For assay [2], the system named is Saccharomyces cerevisiae. As to the kind of experiment: Antifungal activity against Saccharomyces cerevisiae Sc7. The class given is functional.
The subject of the next assay is Candida albicans. As to the kind of experiment: Antifungal activity against Candida albicans SC5314. The class given is functional.
The test system of assay [3] is Saccharomyces cerevisiae. As to the kind of experiment: Antifungal activity against Saccharomyces cerevisiae 1138. The class given is functional. The method, boiled down:
as §1

In assay [4] the test system is Saccharomyces cerevisiae. As to the kind of experiment: Antifungal activity against Saccharomyces cerevisiae 1140. The class given is functional. The method, boiled down: as §1
A further assay relates to M109. As to the kind of experiment: Cytotoxicity against mouse M109 cells. It is filed as functional, cell-based.

With `C[C@H]1CCC([C@H](C)[C@H]2CC[C@H]3[C@@H]4CC=C5C[C@@H](O)CC[C@]5(C)[C@H]4CC[C@]23C)=NC1`, the IC12 with Saccharomyces cerevisiae [1] was determined as 0.69 µg/mL; with Saccharomyces cerevisiae [3] it was 0.88 µg/mL; in the assay on Saccharomyces cerevisiae [4], 1.12 µg/mL. In addition, the values for the minimum inhibitory concentration (MIC) in the assay with Saccharomyces cerevisiae [2] and with Candida albicans were 6.25 µg/mL (≈ 15.7 µM) and 12.5 µg/mL (≈ 31.4 µM), respectively.
Take `C[C@H](C1=NC[C@](C)(O)CC1)[C@H]1CC[C@H]2[C@@H]3CC=C4C[C@@H](O)CC[C@]4(C)[C@H]3CC[C@]12C`: the IC12 in the assay with Saccharomyces cerevisiae [1] was 4 µg/mL; with Saccharomyces cerevisiae [3] it was 0.35 µg/mL; in the assay with Saccharomyces cerevisiae [4], 2.5 µg/mL. The MIC in the assay with Saccharomyces cerevisiae [2] is 6.25 µg/mL (≈ 15.1 µM); with Candida albicans, less than 3.1 µg/mL. The molecule also yielded a half-maximal inhibitory concentration (IC50) in the assay with M109 of 31.2 µg/mL (≈ 75.4 µM).
As to `C[C@H]1CCC([C@H](C)[C@H]2CC[C@H]3[C@@H]4CC=C5[C@@H](O)[C@@H](O)CC[C@]5(C)[C@H]4CC[C@]23C)=NC1`, the values for the IC12 with Saccharomyces cerevisiae [1], in the assay on Saccharomyces cerevisiae [3] and in the assay with Saccharomyces cerevisiae [4] were 24 µg/mL, 10 µg/mL and 23 µg/mL, respectively. In addition, the values for the MIC against Saccharomyces cerevisiae [2] and against Candida albicans were 200 µg/mL (≈ 484 µM) and 400 µg/mL (≈ 967 µM), respectively. The molecule also gave a concentration for half-maximal inhibition (IC50) in the assay with M109 of 10.5 µg/mL (≈ 25.4 µM).
Take `C[C@H]1CCC([C@H](C)[C@H]2CC[C@H]3[C@@H]4CCC5=CC(=O)CC[C@]5(C)[C@H]4CC[C@]23C)=NC1`: the IC12 in the assay with Saccharomyces cerevisiae [1] came out at 50 µg/mL; with Saccharomyces cerevisiae [3], 14 µg/mL; with Saccharomyces cerevisiae [4] it was 45 µg/mL. In the assay on M109, this molecule showed an IC50 of 16.8 µg/mL (≈ 42.5 µM).
`C[C@H]1CCC([C@@H](C)[C@H]2CC[C@H]3[C@@H]4CC=C5[C@@H](O)[C@@H](O)CC[C@]5(C)[C@H]4CC[C@]23C)=NC1`: the IC12 in the assay with Saccharomyces cerevisiae [1] is greater than 50 µg/mL; with Saccharomyces cerevisiae [3], 12 µg/mL; in the assay on Saccharomyces cerevisiae [4] it was 10 µg/mL. Also, the minimum inhibitory concentration (MIC) in the assay on Saccharomyces cerevisiae [2] stood at 100 µg/mL (≈ 242 µM); in the assay with Candida albicans it was 200 µg/mL (≈ 484 µM). In the assay on M109, this molecule showed an IC50 of 15.5 µg/mL (≈ 37.5 µM).
Take `C[C@@H]1[C@H](O)[C@@H](C)/C=C/C=C/C=C/C=C/C=C/C=C/C=C/[C@H](O[C@@H]2O[C@H](C)[C@@H](O)[C@H](N)[C@@H]2O)C[C@@H]2O[C@](O)(C[C@@H](O)C[C@@H](O)[C@H](O)CC[C@@H](O)C[C@@H](O)CC(=O)O[C@H]1C)C[C@H](O)[C@H]2C(=O)O` [AMPHOTERICIN B]: the IC12 in the assay on Saccharomyces cerevisiae [1] turned out to be 25 µg/mL; with Saccharomyces cerevisiae [3], 8.1 µg/mL; in the assay on Saccharomyces cerevisiae [4], 15.6 µg/mL. For the same molecule, the minimal inhibitory concentration (MIC) with Saccharomyces cerevisiae [2] came out at 12.5 µg/mL (≈ 13.5 µM); against Candida albicans, 1.6 µg/mL (≈ 1.73 µM). This molecule displayed a concentration for half-maximal inhibition (IC50) with M109 of 7.5 µg/mL (≈ 8.12 µM).
Turning to `Cc1cnc([C@H](C)[C@H]2CC[C@H]3[C@@H]4CC=C5C[C@@H](O)CC[C@]5(C)[C@H]4CC[C@]23C)c(O)c1` [ECLIPTALBINE], the IC12 with Saccharomyces cerevisiae [1] was 0.4 µg/mL; with Saccharomyces cerevisiae [3], 0.04 µg/mL; in the assay on Saccharomyces cerevisiae [4], 0.7 µg/mL. In addition, the MIC in the assay with Saccharomyces cerevisiae [2] and in the assay on Candida albicans was 20 µg/mL (≈ 48.8 µM) each time. In addition, the half-inhibitory concentration (IC50) in the assay with M109 is greater than 20 µg/mL.
In the case of `CC(=O)N1CCN(c2ccc(OCC3COC(Cn4ccnc4)(c4ccc(Cl)cc4Cl)O3)cc2)CC1` (centres undefined) [KETOCONAZOLE], the results for the IC12 in the assay with Saccharomyces cerevisiae [1], in the assay with Saccharomyces cerevisiae [3] and with Saccharomyces cerevisiae [4] were 9.4 µg/mL, 2.5 µg/mL and 4.8 µg/mL, respectively. The minimum inhibitory concentration (MIC) in the assay on Saccharomyces cerevisiae [2] was 1.6 µg/mL (≈ 3.01 µM); against Candida albicans, less than 0.8 µg/mL. This molecule also returned a half-inhibitory concentration (IC50) in the assay with M109 of 17 µg/mL (≈ 32 µM).
Turning to `C[C@H]1CC[C@@H]([C@@H](C)[C@H]2CC[C@H]3[C@@H]4CC=C5C[C@@H](O)CC[C@]5(C)[C@H]4CC[C@]23C)NC1` [VERAMILINE], the IC12 with Saccharomyces cerevisiae [1] was 4 µg/mL; in the assay on Saccharomyces cerevisiae [3] it was 3 µg/mL; in the assay with Saccharomyces cerevisiae [4], 3 µg/mL.
For `C[C@H]1CCC([C@@H](C)[C@H]2CC[C@H]3[C@@H]4CC=C5C[C@@H](O)CC[C@]5(C)[C@H]4CC[C@]23C)=NC1` [VERAZINE], the IC12 was 0.14 µg/mL in the assay on Saccharomyces cerevisiae [1], 0.14 µg/mL with Saccharomyces cerevisiae [3] and 0.25 µg/mL in the assay on Saccharomyces cerevisiae [4]. In addition, the MIC with Saccharomyces cerevisiae [2] turned out to be 6.25 µg/mL (≈ 15.7 µM); against Candida albicans, 25 µg/mL (≈ 62.9 µM). The half-maximal inhibitory concentration (IC50) in the assay on M109 came out at 12.5 µg/mL (≈ 31.4 µM).
